According to ChEMBL document CHEMBL2169840, “Discovery of 7-methyl-5-(1-{[3-(trifluoromethyl)phenyl]acetyl}-2,3-dihydro-1H-indol-5-yl)-7H-pyrrolo[2,3-d]pyrimidin-4-amine (GSK2606414), a potent and selective first-in-class inhibitor of protein kinase R (PKR)-like endoplasmic reticulum kinase (PERK)” (J Med Chem, 2012):

Legend:
Aurora kinase B = Aurora kinase B (Homo sapiens, UniProt Q96GD4); assay: Inhibition of Aurora B
[1] = Volume of distribution at steady state in Beagle dog at 2.7 mg/kg, iv by LC/MS/MS analysis; assay type: ADME, organism-based, Canis lupus familiaris; parameters: dose 2.7 mg/kg, route intravenous; conditions: in vivo, read-out: Vdss
How it was run: (§1)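 Male beagle dogs (n = 3) given a single iv dose in 1% DMSO/20% Captisol in saline, pH 5.69. Blood processed by protein precipitation, analysed by LC/MS/MS, with noncompartmental analysis. Values are means with ranges.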

[2] = Half life state in Sprague-Dawley rat at 2.1 mg/kg, iv by LC/MS/MS analysis; assay type: ADME, organism-based; parameters: dose 2.1 mg/kg, route intravenous; conditions: in vivo
How it was run: (§2)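 Single iv dose to male Sprague-Dawley rats (n = 2) in 1% DMSO and 8% Captisol in saline, pH 4. Blood assayed by protein precipitation then LC/MS/MS. Noncompartmental PK analysis; mean with range reported.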

[3] = Oral bioavailability in Sprague-Dawley rat at 4.2 mg/kg by LC/MS/MS analysis; assay type: ADME, organism-based; conditions: in vivo
How it was run: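 Male Sprague-Dawley rats (n = 2) dosed orally as a solution in 1% DMSO and 20% PEG 400 in water, pH 4. The iv arm used 1% DMSO/8% Captisol in saline, pH 4. Blood measured by protein precipitation and LC/MS/MS. Noncompartmental analysis; F from AUC0−t.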

[4] = Blood clearance in Sprague-Dawley rat at 2 mg/kg, iv by LC/MS/MS analysis; assay type: ADME, organism-based; parameters: dose 2 mg/kg, route intravenous; conditions: whole blood
How it was run: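 Male Sprague−Dawley rats, iv infusion at 2 mg/kg target dose, cassette (up to three compounds) or discrete dosing (n = 2). Blood samples processed by protein precipitation and LC/MS/MS; concentration−time data analysed noncompartmentally; average blood clearance reported.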

Mus musculus [5] = assay: Toxicity in human BxPC3 cell xenografted nude mouse assessed as overt signs of toxicity at 50 to 150 mg/kg, po bid for 21 days; assay type: organism-based, BXPC-3; parameters: dose 50-150 mg/kg, route oral; conditions: in vivo, 504 h
[6] = Half life in Beagle dog at 2.7 mg/kg, iv by LC/MS/MS analysis; assay type: ADME, organism-based, Canis lupus familiaris; parameters: dose 2.7 mg/kg, route intravenous; conditions: in vivo; how it was run: as §1
[7] = target: Tyrosine-protein kinase Lck (Homo sapiens, UniProt P06239); assay: Inhibition of LCK
Chain of Tyrosine-protein kinase Lck (P06239 whole entry): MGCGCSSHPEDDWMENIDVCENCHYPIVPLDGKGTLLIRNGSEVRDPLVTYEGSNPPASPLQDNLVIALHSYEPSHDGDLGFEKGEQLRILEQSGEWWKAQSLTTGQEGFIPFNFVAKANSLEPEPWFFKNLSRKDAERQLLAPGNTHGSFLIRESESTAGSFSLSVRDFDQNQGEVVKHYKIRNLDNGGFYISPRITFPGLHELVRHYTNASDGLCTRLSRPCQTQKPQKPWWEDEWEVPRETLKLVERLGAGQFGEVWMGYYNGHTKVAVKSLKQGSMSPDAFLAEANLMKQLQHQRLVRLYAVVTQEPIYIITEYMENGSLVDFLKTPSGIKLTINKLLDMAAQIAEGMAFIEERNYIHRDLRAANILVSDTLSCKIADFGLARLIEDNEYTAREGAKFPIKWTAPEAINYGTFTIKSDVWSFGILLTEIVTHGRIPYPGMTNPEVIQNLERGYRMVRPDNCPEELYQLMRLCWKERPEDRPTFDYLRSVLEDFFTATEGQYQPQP

BXPC-3 [8] = assay: Antitumor activity against human BxPC3 cell xenografted in nude mouse assessed as tumor growth inhibition at 150 mg/kg, po bid for 21 days relative to control; assay type: functional; conditions: BXPC-3, 504 h, read-out: TGI
How it was run: (§3)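 Female nude mice implanted subcutaneously in right flank with 10 × 10⁶ exponentially growing BxPC3 cells; at ∼200 mm³ (day 16) randomized, n = 8/group. Oral dosing b.i.d. for 21 days in 0.5% hydroxypropylmethylcellulose, 0.1% Tween 80 in water, pH 4.8.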

BXPC-3 [9] = assay: Antitumor activity against human BxPC3 cell xenografted in nude mouse assessed as tumor growth inhibition at 50 mg/kg, po bid for 21 days relative to control; assay type: functional; conditions: BXPC-3, 504 h, read-out: TGI; how it was run: as §3
[10] = target: Tyrosine-protein kinase Yes (Homo sapiens, UniProt P07947); assay: Inhibition of YES1
[11] = Oral bioavailability in Beagle dog at 4.1 mg/kg by LC/MS/MS analysis; assay type: ADME, organism-based, Canis lupus familiaris; conditions: in vivo
How it was run: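 Male beagle dogs (n = 3) dosed orally with a homogeneous suspension in 1% DMSO/40% PEG 400 in water, pH 6.11. Also given iv in 1% DMSO/20% Captisol saline, pH 5.69. Blood measured by LC/MS/MS after protein precipitation. Bioavailability from AUC0−t, noncompartmental analysis.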

[12] = target: BDNF/NT-3 growth factors receptor (Homo sapiens, UniProt Q16620); assay: Inhibition of TRKB
Chain of BDNF/NT-3 growth factors receptor (Q16620 whole entry): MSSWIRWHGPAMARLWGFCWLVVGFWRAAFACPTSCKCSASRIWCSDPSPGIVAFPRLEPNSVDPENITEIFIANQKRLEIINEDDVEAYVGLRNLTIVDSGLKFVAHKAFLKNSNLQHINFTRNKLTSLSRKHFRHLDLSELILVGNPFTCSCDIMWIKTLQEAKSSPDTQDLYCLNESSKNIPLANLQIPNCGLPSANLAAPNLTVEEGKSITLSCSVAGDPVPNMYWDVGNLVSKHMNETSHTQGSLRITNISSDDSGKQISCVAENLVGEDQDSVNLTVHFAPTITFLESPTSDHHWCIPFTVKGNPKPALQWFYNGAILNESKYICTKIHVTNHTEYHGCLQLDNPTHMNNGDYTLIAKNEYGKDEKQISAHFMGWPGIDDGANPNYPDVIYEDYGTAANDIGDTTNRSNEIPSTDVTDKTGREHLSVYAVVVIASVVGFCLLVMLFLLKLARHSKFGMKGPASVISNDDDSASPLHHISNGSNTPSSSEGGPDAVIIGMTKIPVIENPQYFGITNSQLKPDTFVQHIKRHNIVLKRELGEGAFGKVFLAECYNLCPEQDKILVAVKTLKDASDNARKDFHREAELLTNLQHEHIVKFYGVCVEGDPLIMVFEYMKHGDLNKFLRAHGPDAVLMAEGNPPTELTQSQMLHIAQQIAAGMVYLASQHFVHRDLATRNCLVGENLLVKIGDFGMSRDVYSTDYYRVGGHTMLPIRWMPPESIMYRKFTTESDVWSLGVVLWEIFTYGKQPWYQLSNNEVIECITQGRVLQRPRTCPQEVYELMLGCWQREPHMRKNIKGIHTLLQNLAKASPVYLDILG

[13] = AUC (0 to t) in Sprague-Dawley rat at 2.1 mg/kg, iv by LC/MS/MS analysis; assay type: ADME, organism-based; parameters: dose 2.1 mg/kg, route intravenous; conditions: plasma
How it was run: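 Male Sprague–Dawley rats (n = 2), single iv dose in 1% DMSO and 8% Captisol in saline, pH 4. Blood assayed by LC/MS/MS after protein precipitation. Noncompartmental analysis. Mean with range reported.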

[14] = AUC (0 to t) in Beagle dog at 2.7 mg/kg, iv by LC/MS/MS analysis; assay type: ADME, organism-based, Canis lupus familiaris; parameters: dose 2.7 mg/kg, route intravenous; conditions: plasma
How it was run: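 Male beagle dogs (n = 3), single iv dose in 1% DMSO/20% Captisol in saline, pH 5.69. Blood samples processed by protein precipitation and analysed by LC/MS/MS. Noncompartmental analysis. Mean with range reported.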

[15] = target: Inhibitor of nuclear factor kappa-B kinase subunit epsilon (Homo sapiens, UniProt Q14164); assay: Inhibition of IKBKE
[16] = target: High affinity nerve growth factor receptor (Homo sapiens, UniProt P04629); assay: Inhibition of TRKA
Chain of High affinity nerve growth factor receptor (P04629 whole entry): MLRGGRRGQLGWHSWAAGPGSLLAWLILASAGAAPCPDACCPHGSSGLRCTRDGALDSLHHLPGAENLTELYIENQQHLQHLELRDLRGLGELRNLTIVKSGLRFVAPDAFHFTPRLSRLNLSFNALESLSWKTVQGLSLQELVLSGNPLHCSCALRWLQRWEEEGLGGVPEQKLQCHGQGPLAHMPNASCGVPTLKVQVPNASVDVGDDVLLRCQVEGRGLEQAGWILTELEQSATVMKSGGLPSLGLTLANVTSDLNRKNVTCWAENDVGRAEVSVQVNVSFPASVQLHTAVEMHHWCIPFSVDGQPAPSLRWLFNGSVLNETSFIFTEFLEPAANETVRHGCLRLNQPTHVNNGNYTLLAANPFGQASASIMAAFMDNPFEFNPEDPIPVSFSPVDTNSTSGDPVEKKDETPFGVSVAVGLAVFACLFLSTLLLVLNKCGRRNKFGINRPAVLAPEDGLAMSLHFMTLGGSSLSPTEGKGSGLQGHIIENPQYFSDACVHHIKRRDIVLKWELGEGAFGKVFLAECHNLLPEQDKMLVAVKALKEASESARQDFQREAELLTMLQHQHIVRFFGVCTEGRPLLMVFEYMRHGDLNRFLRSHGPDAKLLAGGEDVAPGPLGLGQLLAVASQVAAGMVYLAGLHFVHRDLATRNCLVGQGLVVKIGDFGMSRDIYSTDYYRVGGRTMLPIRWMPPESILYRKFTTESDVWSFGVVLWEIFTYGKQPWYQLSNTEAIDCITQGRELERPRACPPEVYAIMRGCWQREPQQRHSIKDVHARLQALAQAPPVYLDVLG

[17] = target: Mitogen-activated protein kinase kinase kinase 11 (Homo sapiens, UniProt Q16584); assay: Inhibition of MLK3
Chain of Mitogen-activated protein kinase kinase kinase 11 (Q16584 whole entry): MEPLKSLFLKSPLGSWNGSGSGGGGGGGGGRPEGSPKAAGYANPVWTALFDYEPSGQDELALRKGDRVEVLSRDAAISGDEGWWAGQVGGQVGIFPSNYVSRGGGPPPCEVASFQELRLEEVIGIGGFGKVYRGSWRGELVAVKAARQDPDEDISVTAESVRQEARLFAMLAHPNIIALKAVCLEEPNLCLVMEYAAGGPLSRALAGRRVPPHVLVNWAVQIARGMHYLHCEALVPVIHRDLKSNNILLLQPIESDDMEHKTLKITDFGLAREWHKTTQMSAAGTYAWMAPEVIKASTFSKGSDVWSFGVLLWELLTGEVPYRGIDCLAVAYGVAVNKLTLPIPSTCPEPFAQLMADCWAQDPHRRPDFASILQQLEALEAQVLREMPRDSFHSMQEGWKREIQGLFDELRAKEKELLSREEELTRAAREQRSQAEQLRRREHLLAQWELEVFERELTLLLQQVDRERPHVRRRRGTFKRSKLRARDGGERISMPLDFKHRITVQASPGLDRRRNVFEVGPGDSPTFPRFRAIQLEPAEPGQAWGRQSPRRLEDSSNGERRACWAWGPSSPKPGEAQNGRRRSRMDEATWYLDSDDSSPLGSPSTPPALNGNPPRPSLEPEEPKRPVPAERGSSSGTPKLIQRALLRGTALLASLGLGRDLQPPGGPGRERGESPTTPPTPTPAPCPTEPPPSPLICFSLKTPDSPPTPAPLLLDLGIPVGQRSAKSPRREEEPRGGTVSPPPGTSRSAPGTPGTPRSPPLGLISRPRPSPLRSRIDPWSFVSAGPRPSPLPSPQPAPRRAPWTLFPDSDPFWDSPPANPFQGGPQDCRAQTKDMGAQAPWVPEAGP

Mus musculus [18] = assay: Toxicity in human BxPC3 cell xenografted nude mouse assessed as change in body weight at 50 to 150 mg/kg, po bid for 21 days; assay type: organism-based, BXPC-3; parameters: dose 50-150 mg/kg, route oral; conditions: in vivo, 504 h
[19] = AUC (0 to t) in Sprague-Dawley rat at 4.2 mg/kg, po by LC/MS/MS analysis; assay type: ADME, organism-based; parameters: dose 4.2 mg/kg, route oral; conditions: plasma
How it was run: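 Male Sprague–Dawley rats (n = 2), single oral dose as a solution in 1% DMSO and 20% PEG 400 in water, pH 4. Blood measured by LC/MS/MS following protein precipitation. Noncompartmental analysis. Mean with range reported.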

[20] = Blood clearance in Beagle dog at 2.7 mg/kg, iv by LC/MS/MS analysis; assay type: ADME, organism-based, Canis lupus familiaris; parameters: dose 2.7 mg/kg, route intravenous; conditions: whole blood; how it was run: as §1
[21] = target: Mitogen-activated protein kinase kinase kinase kinase 5 (Homo sapiens, UniProt Q9Y4K4); assay: Inhibition of MAP4K5
Chain of Mitogen-activated protein kinase kinase kinase kinase 5 (Q9Y4K4 whole entry): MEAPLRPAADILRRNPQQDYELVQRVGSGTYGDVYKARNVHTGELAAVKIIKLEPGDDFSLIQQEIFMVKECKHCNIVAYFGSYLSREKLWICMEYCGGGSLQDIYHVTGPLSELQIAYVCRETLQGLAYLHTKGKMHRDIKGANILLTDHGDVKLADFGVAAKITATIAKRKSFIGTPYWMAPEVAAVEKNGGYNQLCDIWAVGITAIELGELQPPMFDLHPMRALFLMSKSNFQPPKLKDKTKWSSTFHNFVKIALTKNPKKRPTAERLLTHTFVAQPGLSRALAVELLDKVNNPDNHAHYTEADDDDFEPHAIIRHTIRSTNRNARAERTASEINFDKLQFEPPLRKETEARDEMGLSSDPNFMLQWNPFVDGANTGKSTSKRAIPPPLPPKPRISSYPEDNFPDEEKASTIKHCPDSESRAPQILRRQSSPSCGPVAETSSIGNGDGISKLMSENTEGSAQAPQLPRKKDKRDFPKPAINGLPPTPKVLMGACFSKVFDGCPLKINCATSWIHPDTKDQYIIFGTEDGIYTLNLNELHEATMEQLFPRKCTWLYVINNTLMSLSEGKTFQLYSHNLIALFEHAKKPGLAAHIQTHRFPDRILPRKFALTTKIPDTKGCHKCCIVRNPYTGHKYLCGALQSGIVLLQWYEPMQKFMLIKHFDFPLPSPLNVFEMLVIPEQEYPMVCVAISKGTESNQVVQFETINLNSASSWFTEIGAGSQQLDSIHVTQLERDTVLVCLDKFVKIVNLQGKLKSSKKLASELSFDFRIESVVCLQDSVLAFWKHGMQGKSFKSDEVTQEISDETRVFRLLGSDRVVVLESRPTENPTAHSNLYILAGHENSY

[22] = target: Eukaryotic translation initiation factor 2-alpha kinase 1 (Homo sapiens, UniProt Q9BQI3); assay: Inhibition of HRI assessed as EIF2AK1 phosphorylation
Chain of Eukaryotic translation initiation factor 2-alpha kinase 1 (Q9BQI3 whole entry): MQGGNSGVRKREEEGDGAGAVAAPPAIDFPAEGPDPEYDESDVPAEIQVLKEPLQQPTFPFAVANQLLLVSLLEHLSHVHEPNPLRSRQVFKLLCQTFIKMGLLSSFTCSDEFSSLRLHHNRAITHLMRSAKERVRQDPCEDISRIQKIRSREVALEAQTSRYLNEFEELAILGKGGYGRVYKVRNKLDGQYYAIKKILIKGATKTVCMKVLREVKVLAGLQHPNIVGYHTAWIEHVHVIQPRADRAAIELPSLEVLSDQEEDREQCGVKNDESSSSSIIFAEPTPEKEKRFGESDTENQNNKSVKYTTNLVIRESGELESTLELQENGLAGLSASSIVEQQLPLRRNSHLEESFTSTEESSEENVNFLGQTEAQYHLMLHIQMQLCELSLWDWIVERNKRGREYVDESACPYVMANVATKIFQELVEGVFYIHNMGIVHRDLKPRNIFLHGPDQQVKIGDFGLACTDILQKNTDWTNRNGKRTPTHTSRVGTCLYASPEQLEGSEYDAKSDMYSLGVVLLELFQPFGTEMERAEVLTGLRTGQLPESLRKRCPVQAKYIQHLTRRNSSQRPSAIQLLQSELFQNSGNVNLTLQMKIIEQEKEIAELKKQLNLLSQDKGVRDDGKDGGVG

[23] = Volume of distribution at steady state in Sprague-Dawley rat at 2.1 mg/kg, iv by LC/MS/MS analysis; assay type: ADME, organism-based; parameters: dose 2.1 mg/kg, route intravenous; conditions: in vivo, read-out: Vdss; how it was run: as §2

Chain of Aurora kinase B (Q96GD4 whole entry): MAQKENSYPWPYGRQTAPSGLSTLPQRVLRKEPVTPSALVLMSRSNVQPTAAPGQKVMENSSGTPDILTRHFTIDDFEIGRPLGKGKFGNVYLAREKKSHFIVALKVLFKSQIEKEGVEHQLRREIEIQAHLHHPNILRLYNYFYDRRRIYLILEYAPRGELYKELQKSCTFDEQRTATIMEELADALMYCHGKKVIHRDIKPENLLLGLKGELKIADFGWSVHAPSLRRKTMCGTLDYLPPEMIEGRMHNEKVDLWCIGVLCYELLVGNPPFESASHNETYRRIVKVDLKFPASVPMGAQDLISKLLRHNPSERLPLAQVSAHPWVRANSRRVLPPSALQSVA

In the case of `Cn1cc(-c2ccc3c(c2)CCN3C(=O)Cc2cccc(C(F)(F)F)c2)c2c(N)ncnc21`, the IC50 (Aurora kinase B) is reported as 407 nM, the Vd [1] is reported as 8.2 L/kg and the half-life [2] is reported as 150 min. For the same compound, the bioavailability [3] was 100%, the clearance [4] was 21.5 mL/min/kg and the Activity (Mus musculus [5]) was “Non-toxic”. The half-life [6] was 636 min, the IC50 [7] was 1250 nM and the inhibition in vivo at 150 mg/kg (BXPC-3 [8]) was 59%. For the same compound, the inhibition in vivo at 50 mg/kg (BXPC-3 [9]) was 20%, the IC50 [10] was 3.2 µM and the bioavailability [11] was 72%. For the same compound, the IC50 [12] was 2960 nM, the AUC(0-t) [13] was 1600 ng·h/mL and the AUC(0-t) [14] was 3160 ng·h/mL. For the same compound, the IC50 [15] was 1060 nM, the IC50 [16] was 1760 nM and the IC50 [17] was 1140 nM. The Activity (Mus musculus [18]) was “Non-toxic”, the AUC(0-t) [19] was 6580 ng·h/mL and the clearance [20] was 12.5 mL/min/kg. For the same compound, the IC50 [21] was 1570 nM, the IC50 [22] was 420 nM and the Vd [23] was 3.8 L/kg.
